Assay outcomes as filed in PubChem BioAssay.
Compounds with a hit are over-represented: about 3.3% of the library has one in this group of screens.
Arr AP2 block: blocks beta-arrestin peptide binding to AP2 adaptin | FITC-arrestin peptide / GST-AP2 beads, flow cytometry; AP2 beta2 appendage carries R879A mutation | inhibition, % at 10 µM | 340,000 compounds, 0.31% hits | AID 504490;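 active = inhibition above a set limit, near 3 SD of compounds lacking own fluorescence, cut at about 54% in these data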;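 also: plate controls were DMSO wells for no effect and 5 µM unlabelled arrestin peptide for full effect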
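System: GST-AP2 R879A glutathione beads; medium: PBS, Tween 20 0.05%, BSA 0.1%; reagent: fluorescein-tagged arrestin peptide at 50 nM final; schedule: pre-incubation 12 min, peptide binding 1 h, room temperature; detection: flow cytometry, FL1 (488/535 nm); read-out: inhibition as reduced fluorescein signal on beads, percent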
Myeloid diff MLP: compounds promoting myeloid differentiation; 360,000 compounds, 1% hits; calls only at 10 µM; AID 624256; ER-HoxA9 myeloid progenitors, lysozyme-GFP differentiation, flow cytometry;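 active = normalized GFP-positive differentiation at or above the plate's own cutoff, the solvent-only control mean plus 3 SD; inconclusive = no clear call, values can overlap the other calls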;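 also: cells exposed to compound for four days before flow analysis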
NRP1-CendR mod: NRP-1/CendR interaction modulation; O14786; FAM-RPARPAR peptide binding to NRP-1, fluorescence polarization; inhibition, % at 25 µM; 360,000 compounds, 0.85% hits; AID 602438;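 active = inhibition or corrected inhibition above about 18%, plus a signal ratio from 0.5 to 1.5, limit read from the data, passing the limit was not always enough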
ABCB6 inh MLPCN: blocks the human ABCB6 transporter; 360,000 compounds, 0.19% hits; Q9NP58; fluorescence ratio to DMSO, % at 10 µM; K562-ABCB6 porphyrin accumulation, flow cytometry, 1 h; active compounds read low;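 active = fluorescence ratio to DMSO below 75%, the collection mean minus 3 SD; inconclusive = too few cells collected in the well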;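 also: signal is porphyrin accumulated inside mitochondria; 100% equals median channel fluorescence of DMSO control wells; lower ratio means ABCB6 inhibition with less porphyrin fluorescence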
ATG4B inhibitor: inhibitors of human ATG4B cysteine protease | ATG4B cleavage of LC3-PLA2, NBD-HPC fluorescence, 1 h | AID 504462 | 340,000 compounds, 0.51% hits | Q9Y4P1 | inhibition, % at 8.33 µM; in the data active = inhibition above about 40%
Target sequence (Q9Y4P1 whole entry, looked up): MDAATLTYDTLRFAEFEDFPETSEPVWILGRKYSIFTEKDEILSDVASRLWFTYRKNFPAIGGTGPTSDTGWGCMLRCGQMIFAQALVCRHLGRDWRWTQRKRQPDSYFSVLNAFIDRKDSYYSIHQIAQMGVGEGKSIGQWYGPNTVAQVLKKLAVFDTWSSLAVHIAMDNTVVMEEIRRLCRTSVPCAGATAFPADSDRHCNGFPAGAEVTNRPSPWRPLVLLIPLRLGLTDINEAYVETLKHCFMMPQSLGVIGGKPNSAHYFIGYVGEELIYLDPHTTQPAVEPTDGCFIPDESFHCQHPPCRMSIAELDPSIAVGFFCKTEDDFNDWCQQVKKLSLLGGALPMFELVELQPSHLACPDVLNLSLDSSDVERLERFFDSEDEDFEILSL
Exocytosis inh: lytic granule exocytosis inhibition. TALL-104 LAMP-1 surface exposure, flow cytometry; cells stimulated with thapsigargin and PMA. inhibition, % at 10 µM. 360,000 compounds, 0.66% hits. AID 651702;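 active = inhibition above about 55%, limit read from the data; inconclusive = no clear call, values can overlap the other calls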
Arr AP2 CP1: blocks beta-arrestin peptide binding to human AP2; shares compounds with Arr AP2 block; GST-AP2 beads, FITC arrestin peptide binding, flow cytometry; GST-fused beta2-adaptin appendage, R879A mutant; inhibition, % at 10 µM; 1,300 compounds, 2% hits;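 active = inhibition above a set limit, roughly 3 SD of non-fluorescent compound noise, cut at about 38% in these data; inactive = inhibition at or below that limit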;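 also: loss of bead fluorescence from 50 nM FITC arrestin peptide bound to appendage; 0% = negative control wells and 100% = excess unlabelled arrestin peptide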
GST-FITC bead: disrupts GST binding to glutathione beads, arrestin-AP2 artifact | shares compounds with Arr AP2 block | GST-fluorescein binding to GSH beads, fluorescence, counter-screen | inhibition, % at 10 µM | 1,300 compounds, 2% hits | AID 588338;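 active = inhibition above 50%, about 3 SD of the inhibition seen with non-fluorescent compounds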;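 also: fluorescein maleimide labelled GST captured on 4 micron glutathione beads; higher means more loss of bead fluorescence from quenching or blocked binding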
* hit, by the source's call; i = inactive; ? = inconclusive; · = no result shown.

SMILES	Arr AP2 block	Myeloid diff MLP	NRP1-CendR mod	ABCB6 inh MLPCN	ATG4B inhibitor	Exocytosis inh	Arr AP2 CP1	GST-FITC bead
O=C(COC(=O)C1CCN(S(=O)(=O)c2cccs2)CC1)c1ccccc1	6	i	-10	95	-2	-1	·	·
COc1ccc(S(=O)(=O)N(C)C[C@H]2Oc3ccc(NS(=O)(=O)c4cn(C)cn4)cc3C(=O)N([C@H](C)CO)C[C@@H]2C)cc1	73*	i	0	89	·	5	0	-3
CCOC(=O)c1c(-c2cccs2)csc1NC(=O)CN1CC(C)OC(C)C1 (centres undefined)	72*	i	-12	99	-10	4	6	-3
Cc1ccc(OCCSc2nc3ccccc3n2CC(=O)O)cc1C	54*	i	-8	106	-1	-1	-1	-3
Cn1cnc([N+](=O)[O-])c1NCc1ccccc1	14	i	4	107	18	14	·	·
Cn1c(N)c(C(=O)COC(=O)CCC2CCCCC2)c(=O)n(C)c1=O	55*	i	-2	98	7	2	2	6
CCN(C(=O)C(C)OC(=O)C1C(C(=O)OC)=C(C)NC(C)=C1C(=O)OC)c1ccccc1 (centres undefined)	48	i	3	95	-3	-4	·	·
COc1cccc(N2CCN(CC(=O)Nc3ccc(S(=O)(=O)N4CCCCCC4)cc3)CC2)c1	30	i	-3	93	-12	1	·	·
COc1ccc(S(=O)(=O)N2CCOCC2)cc1NC(=O)c1ccc(=O)[nH]c1	-3	i	-6	99	-4	7	-8	-1
O=C(Nc1ccccc1)Nc1cnccn1	40	i	5	99	-2	0	-5	-7
CC12CCC(=O)N1C(C(=O)OCC(=O)Nc1ccc(S(N)(=O)=O)cc1)CS2 (centres undefined)	0	i	-7	93	-3	1	-1	-5
O=C(CCNC(=O)c1ccc(Br)cc1)NCc1ccccc1F	55*	i	-4	98	-1	-3	-6	-1
CCOc1ccc(Cc2noc3c2C(=O)CC(C)(C)C3)cc1OCC	57*	?	0	104	2	-2	9	-4
O=C(NCc1cccc(F)c1)C1CCC(=O)N(CCc2cccc(F)c2)C1 (centres undefined)	-5	i	5	100	-7	0	-16	·
O=C(NCCc1cccc(F)c1)C1CCC(=O)N(CCCc2ccccc2)C1 (centres undefined)	62*	i	-3	98	1	20	-5	-11
COc1ccc(N2CCCC2)c(NC(=O)COc2ccccc2Cl)c1	5	i	15	96	2	25	·	·
CCOc1ccccc1NC(=O)c1ccc(F)c(S(=O)(=O)N2CCC3(CC2)OCCO3)c1	61*	i	1	89	-10	-1	-21	-6
COc1ccc(S(=O)(=O)N2CCOCC2)cc1NC(=O)c1cc(=O)[nH]c2ccccc12	-2	i	-3	99	1	-3	-15	-2
CCCC(=O)N1CCCC(C(=O)c2cccc(OC(C)C)c2)C1 (centres undefined)	14	i	10	98	20	-1	·	·
CCCCOc1ccc(C(=O)OCC(=O)c2c(N)n(C)c(=O)n(C)c2=O)cc1	-8	i	1	90	-10	-4	-1	5
Cc1cc2c(sc3c(C)ccc(C)c32)c(C)n1	0	i	-4	98	-15	40	·	·
Oc1[nH]c2c(Cl)cc(Cl)cc2c1N=NC(=S)NCC1CCCO1 (centres undefined)	104*	i	-12	91	-5	-12	20	1
COc1ccc(NC(=O)Nc2cnccn2)c(OC)c1	-6	i	8	100	-9	19	11	-5
O=C(CCn1c(=O)[nH]c2ccccc2c1=O)Nc1ccccc1	-14	i	6	93	-8	-3	-15	-7
N#Cc1cn(CCOc2ccc(F)cc2)c2ccccc12	57*	i	-6	92	2	11	8	-9
SMILES	Arr AP2 block	Myeloid diff MLP	NRP1-CendR mod	ABCB6 inh MLPCN	ATG4B inhibitor	Exocytosis inh	Arr AP2 CP1	GST-FITC bead
O=C(CSc1ccc(Cl)cc1)N1CCN(c2c(Cl)cccc2[N+](=O)[O-])CC1	8	i	-2	94	39	0	·	·
COc1ccc(NS(=O)(=O)c2ccc(Br)cc2)cn1	57*	i	-7	101	0	-7	-2	-4
CC12CCC(=O)N1C(C(=O)OCC(=O)Nc1cccc(Br)c1)CS2 (centres undefined)	-20	i	-7	105	-7	-13	1	-4
Cc1ccc(NC(=O)COC(=O)C2CSC3(C)CCC(=O)N23)c(C)c1 (centres undefined)	69*	i	-4	95	-42	-3	-8	-3
O=C(Cc1c(F)cccc1Cl)NCCCn1ccnc1	22	i	-2	92	-2	3	·	·
Cc1ccc(-c2c(CC(=O)O)c(C)nc3sc4c(c23)CCCC4)cc1	-3	i	4	98	9	1	·	·
Cc1onc(-c2c(F)cccc2Cl)c1C(=O)Nc1nnc(C(F)(F)F)s1	25	i	3	103	-3	-1	·	·
Cc1cc(Oc2cccc3c2S(=O)(=O)N(C2CCCC2)CC(COCc2ccccc2)O3)cc(C)c1C (centres undefined)	57*	i	1	95	0	5	0	-8
CC(=O)c1ccccc1Oc1ncnc(N)c1[N+](=O)[O-]	31	i	10	97	4	-2	·	·
CC(=O)Nc1ccc(NC(=O)CSc2ccc(-c3cccnc3)nn2)cc1	4	i	6	105	-9	-1	·	·
CC(OC(=O)C1=COCCO1)C(=O)NC(C)c1ccc(Cl)cc1Cl (centres undefined)	-5	i	0	98	-1	1	·	·
CCOC(=O)c1ccc(S(=O)(=O)N2CCC(C(=O)NCC3CCCCC3)CC2)cc1	2	i	-4	94	-5	-4	·	·
O=C(c1ccc(CSc2nc3ccncc3[nH]2)cc1)N1CCCCC1	-1	i	-2	99	-12	-10	·	·
Cc1cccc(-n2c(=S)[nH]c3sc4c(c3c2=O)CCc2ccccc2-4)c1	35	i	-31	99	-10	-1	·	·
Cc1ccc2nc3c(c(C(=O)OCC(=O)NC4CCS(=O)(=O)C4)c2c1)CCCC3 (centres undefined)	57*	i	8	95	-4	0	2	-3
